Data on 17 compounds can be found in ChEMBL document CHEMBL1157040, “Anti-HSV-1 activity and mechanism of action of some new synthesized substituted pyrimidine, thiopyrimidine and thiazolopyrimidine derivatives” (2010).

Common to all, as to type: functional
What all share (conditions): Human alphaherpesvirus 1, Vero

Test [1] deals with Human alphaherpesvirus 1. Description: Antiviral activity against HSV1 infected in african green monkey Vero cells assessed as inhibition of plaque formation at 2 ug/mL after 1 hr relative to control. Summed up:
(§1)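 Plaque reduction in Vero cells (DMEM, 10% FBS, pH 7.2–7.4). Virus–compound mixture inoculated onto monolayer for 1 h adsorption. Overlay of DMEM with 2% agarose, incubated at 37 °C until plaques formed. Fixed with 10% formalin for 2 h and stained with crystal violet. % inhibition = (untreated count − treated count)/untreated count × 100.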

The subject of test [2] is Human alphaherpesvirus 1. The test can be described thus: Antiviral activity against HSV1 infected in african green monkey Vero cells assessed as inhibition of plaque formation at 5 ug/mL after 1 hr relative to control. The essentials:
as §1

Test [3] has as its system Human alphaherpesvirus 1. The test can be described thus: Antiviral activity against HSV1 infected in african green monkey Vero cells assessed as reduction of plaque formation at 30 ug/mL treated 1 hr after infection measured after 1 hr by replication assay relative to control. The essentials: (§2)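 Replication format. Vero cells seeded at 10⁵ cells/ml and grown 2 days at 37 °C. Infected with HSV-1 at 10⁴ PFU/well for 1 h at 37 °C, then unadsorbed virus washed off three times with supplement-free medium. Plaques formed, fixed, stained and counted. % reduction calculated against infected control wells.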

The subject of test [4] is Human alphaherpesvirus 1. The test can be described thus: Antiviral activity against HSV1 infected in african green monkey Vero cells assessed as reduction of plaque formation at 40 ug/mL treated 1 hr after infection measured after 1 hr by replication assay relative to control. Summed up: as §2
The test system of test [5] is Human alphaherpesvirus 1. The test can be described thus: Antiviral activity against HSV1 infected in african green monkey Vero cells assessed as reduction of plaque formation at 30 ug/mL pretreated 2 hrs before infection measured after 1 hr by adsorption assay relative to control. Summed up:
(§3)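 Adsorption format. Vero cells seeded at 10⁵ cells/ml and grown 2 days at 37 °C. Compound in supplement-free medium coincubated with cells for 2 h at 4 °C, then washed three times. HSV-1 at 10⁴ PFU/well added to pretreated cells for 1 h. Agarose–DMEM overlay, 37 °C until plaques, formalin fix and crystal violet stain. % plaque reduction calculated against untreated infected cells.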

The subject of test [6] is Human alphaherpesvirus 1. Description: Antiviral activity against HSV1 infected in african green monkey Vero cells assessed as reduction of plaque formation at 40 ug/mL pretreated 2 hrs before infection measured after 1 hr by adsorption assay relative to control. The essentials:
as §3

Test [7] deals with Human alphaherpesvirus 1. Description: Antiviral activity against HSV1 infected in african green monkey Vero cells assessed as reduction of plaque formation at 30 ug/mL pretreated 1 hr before infection measured after 1 hr by virucidal assay relative to control. The essentials: (§4)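 Virucidal format. 10⁷ PFU HSV-1 in serum-free DMEM mixed with compound for 1 h. Mixture serially diluted 10-fold three times, and each dilution applied to Vero monolayers (10⁵ cells/ml, grown 2 days) for 1 h. DMEM overlay added, incubated at 37 °C, fixed and stained. % plaque reduction calculated against virus not pretreated with compound.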

The test system of test [8] is Human alphaherpesvirus 1. Description: Antiviral activity against HSV1 infected in african green monkey Vero cells assessed as reduction of plaque formation at 20 ug/mL pretreated 2 hrs before infection measured after 1 hr by adsorption assay relative to control. The essentials:
as §3

For test [9], the system named is Human alphaherpesvirus 1. Description: Antiviral activity against HSV1 infected in african green monkey Vero cells assessed as reduction of plaque formation at 20 ug/mL treated 1 hr after infection measured after 1 hr by replication assay relative to control. The essentials:
as §2

Test [10] has as its system Human alphaherpesvirus 1. Description: Antiviral activity against HSV1 infected in african green monkey Vero cells assessed as reduction of plaque formation at 20 ug/mL pretreated 1 hr before infection measured after 1 hr by virucidal assay relative to control. Summed up: as §4

Take `COc1ccc(C2C(=O)C(c3ccc4c(c3)CCCC4)N=C3SCC(=O)N32)cc1OC` (stereo not given): the inhibition at 2 µg/mL in test [1] amounted to 0%. Besides, the inhibition at 5 µg/mL in test [2] stood at 0%.
Turning to `COc1ccc(C2NC(SC(C(C)=O)C(C)=O)=NC(c3ccc4c(c3)CCCC4)C2=O)cc1OC` (stereo not given), the inhibition at 2 µg/mL in test [1] came out at 90%. In [2], the inhibition at 5 µg/mL was determined as 95%. For the same compound, the inhibition at 30 µg/mL in test [3] turned out to be 0%; in test [5] it was 0%; in test [7] it was 28%. In addition, the inhibition at 40 µg/mL in test [4] and in test [6] was 0% in each case.
Consider `COc1ccc(C2OC2C(=O)c2ccc3c(c2)CCCC3)cc1OC` (stereo not given), for which the inhibition at 2 µg/mL in test [1] was determined as 24%. The inhibition at 5 µg/mL in test [2] was 57%.
Taken in the same sequence, the figures for `Cc1ccc(C2C(O)C(c3ccc4c(c3)CCCC4)=NN2c2ccccc2)cc1` (stereo not given) were 76% and 76%.
Taken in the same sequence, the figures for `COc1ccc(C2C(=O)C(c3ccc4c(c3)CCCC4)N=C3SC(C(C)=O)=C(C)N32)cc1OC` (stereo not given) were 0% and 14%.
Take `COc1ccc(C2C(=O)C(c3ccc4c(c3)CCCC4)N=C3SC(C)C(=O)N32)cc1OC` (stereo not given): the inhibition at 20 µg/mL in test [8] was 0%; in test [9] it was 60%; in test [10], 92%. In addition, the inhibition at 2 µg/mL in test [1] worked out at 90%. Also, the inhibition at 5 µg/mL in [2] worked out at 100%. Moreover, the inhibition at 30 µg/mL came to 80% in [3], 0% in [5] and 95% in [7].
In the case of `COc1ccc(C2C(=O)C(c3ccc4c(c3)CCCC4)N=c3s/c(=C/c4ccc(Cl)cc4)c(=O)n32)cc1OC` (stereo not given), the inhibition at 2 µg/mL in [1] came out at 0%. The inhibition at 5 µg/mL in test [2] was found to be 0%.
On to `Cc1ccc(C2OC2C(=O)c2ccc3c(c2)CCCC3)cc1` (stereo not given), for which the inhibition at 2 µg/mL in test [1] was found to be 0%. Further, the inhibition at 5 µg/mL in test [2] worked out at 0%.
On to `O=C(c1ccc2c(c1)CCCC2)C1OC1c1ccc(Br)cc1` (stereo not given), for which the inhibition at 2 µg/mL in test [1] worked out at 30%. Also, the inhibition at 5 µg/mL in test [2] stood at 18%.
Taken in the same sequence, the figures for `Cc1ccc(-c2cc(-c3ccc4c(c3)CCCC4)nn2-c2ccccc2)cc1` were 3% and 26%.
Take `Cc1ccc(C2NC(=S)NC(c3ccc4c(c3)CCCC4)C2=O)cc1` (stereo not given): in test [1], the inhibition at 2 µg/mL was 0%. Moreover, the inhibition at 5 µg/mL in [2] worked out at 66%.
Taken in the same sequence, the figures for `COc1ccc(C2NC(=S)NC(c3ccc4c(c3)CCCC4)C2=O)cc1OC` (stereo not given) were 27% and 54%.
Consider `O=C(c1ccc2c(c1)CCCC2)C1OC(c2ccc(Br)cc2)C(C(=O)c2ccc3c(c2)CCCC3)OC1c1ccc(Br)cc1` (stereo not given), for which the inhibition at 2 µg/mL in test [1] was determined as 0%. In addition, in test [2], the inhibition at 5 µg/mL is 0%.
Regarding `COc1ccc(C2C(=O)C(c3ccc4c(c3)CCCC4)N=C3SCCC(=O)N32)cc1OC` (stereo not given), in [1], the inhibition at 2 µg/mL came to 3%. Further, the inhibition at 5 µg/mL in test [2] is 30%.
Taken in the same sequence, the figures for `COc1ccc(C2NC(=O)NC(c3ccc4c(c3)CCCC4)C2=O)cc1OC` (stereo not given) were 33% and 21%.
Taken in the same sequence, the figures for `Cc1ccc(C2NC(=N)NC(c3ccc4c(c3)CCCC4)C2=O)cc1` (stereo not given) were 4% and 0%.
As to `CCOC(=O)SC1=NC(c2ccc3c(c2)CCCC3)C(=O)C(c2ccc(OC)c(OC)c2)N1` (stereo not given), the inhibition at 2 µg/mL in [1] was 61%. Also, in [2], the inhibition at 5 µg/mL is 19%.

By inhibition is commonly meant how much of the control response was suppressed.
